# Measurements as given in ChEMBL document CHEMBL4765320, “Identification and optimization of piperine analogues as neuroprotective agents for the treatment of Parkinson's disease via the activation of Nrf2/keap1 pathway” (Eur J Med Chem, 2020).
# The source made the active and inactive calls. The rule behind the calls is not given here.
# Columns and labels:
# PC-12 [1] = assay: Inhibition of H202-induced apoptosis in rat PC-12 cells assessed as necrotic cells at 12.5 uM after 24 hrs by Annexin-V-FITC/PI-staining based flow cytometric analysis (reference value: 0.33%); type: functional; parameters: scale not given: the % may be the effect or the level left
# Method in brief: (§1)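 PC12 cells seeded 2 × 10⁵/well for 24 h, pretreated 24 h with 12.5, 25, 50 or 100 µM compound, then given fresh medium containing 650 µM H2O2. Harvested cells washed in binding buffer, stained 5 min with Annexin V-FITC/PI, analysed by flow cytometry.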
# PC-12 [2] = assay: Inhibition of H202-induced apoptosis in rat PC-12 cells assessed as late apoptotic cells at 12.5 uM after 24 hrs by Annexin-V-FITC/PI-staining based flow cytometric analysis (reference value: 32.5%); type: functional; parameters: scale not given: the % may be the effect or the level left; method in brief: as §1
# PC-12 [3] = assay: Inhibition of H202-induced apoptosis in rat PC-12 cells assessed as early apoptotic cells at 12.5 uM after 24 hrs by Annexin-V-FITC/PI-staining based flow cytometric analysis (reference value: 15.16%); type: functional; parameters: scale not given: the % may be the effect or the level left; method in brief: as §1
# PC-12 [4] = assay: Inhibition of H202-induced apoptosis in rat PC-12 cells assessed as necrotic cells at 25 uM after 24 hrs by Annexin-V-FITC/PI-staining based flow cytometric analysis (reference value: 0.33%); type: functional; parameters: scale not given: the % may be the effect or the level left; method in brief: as §1
# PC-12 [5] = assay: Inhibition of H202-induced apoptosis in rat PC-12 cells assessed as late apoptotic cells at 50 uM after 24 hrs by Annexin-V-FITC/PI-staining based flow cytometric analysis (reference value: 32.5%); type: functional; parameters: scale not given: the % may be the effect or the level left; method in brief: as §1
# PC-12 [6] = assay: Inhibition of H202-induced apoptosis in rat PC-12 cells assessed as early apoptotic cells at 50 uM after 24 hrs by Annexin-V-FITC/PI-staining based flow cytometric analysis (reference value: 15.16%); type: functional; parameters: scale not given: the % may be the effect or the level left; method in brief: as §1
# PC-12 [7] = assay: Inhibition of H202-induced apoptosis in rat PC-12 cells assessed as early apoptotic cells at 100 uM after 24 hrs by Annexin-V-FITC/PI-staining based flow cytometric analysis (reference value: 15.16%); type: functional; parameters: scale not given: the % may be the effect or the level left; method in brief: as §1
# PC-12 [8] = assay: Cytoprotection activity against H2O2-induced rat PC12-shNT cell assessed as cell viability at 12.5 to 100 uM pretreated for 24 hrs followed by H2O2 challenge and measured after 24 hrs by MTT assay; type: functional, cell-based; conditions: dose 12.5-100 µM, time 48.0 hrs
# Method in brief: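 PC12 lines made by lentiviral shRNA against rat Nrf2 (shNrf2-2) or scrambled control (shNT), selected with 0.5 mg/mL G418, knockdown confirmed by Western blot. Pretreated 24 h with 12.5, 25.0, 50.0 or 100 µM compound, then H2O2 for 24 h; viability by MTT; mean ± SD, three independent experiments.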
# Mus musculus [9] = assay: Neuroprotective activity in lesioned C57BL/6 mouse model of Parkinson's disease assessed as increase in time spent on rotarod at 50 mg/kg, po administered for 2 week before MPTP stimulation by rotarod test; type: functional; conditions: time 2 weeks
# Method in brief: (§2)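 Male 10-week-old C57BL/6 mice (20–23 g), n = 6/group. Prophylactic: oral compound (50 or 100 mg/kg in saline) 2 weeks, then MPTP-HCl 25 mg/kg i.p. in week 3. Therapeutic: MPTP-HCl 25 mg/kg i.p. 1 week, then oral 100 mg/kg 2 weeks. Saline vehicle. Pole/rotarod training last 3 days; TH immunohistochemistry on SNpc and striatum.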
# Mus musculus [10] = assay: Neuroprotective activity in lesioned C57BL/6 mouse model of Parkinson's disease assessed as increase in time spent on rotarod at 100 mg/kg, po administered for 2 week before MPTP stimulation by rotarod test; type: functional; conditions: time 2 weeks; method in brief: as §2
# Mus musculus [11] = assay: Neuroprotective activity in lesioned C57BL/6 mouse model of Parkinson's disease assessed as assessed as reduction in climbing down time at 50 mg/kg, po administered for 2 week before MPTP stimulation by pole test; type: functional; conditions: C57BL/6, po, 336 h, time 2 weeks; method in brief: as §2
# Mus musculus [12] = assay: Neuroprotective activity in lesioned C57BL/6 mouse model of Parkinson's disease assessed as assessed as reduction in climbing down time at 100 mg/kg, po administered for 2 week before MPTP stimulation by pole test; type: functional; conditions: C57BL/6, po, 336 h, time 2 weeks; method in brief: as §2
# Mus musculus [13] = assay: Neuroprotective activity in lesioned C57BL/6 mouse model of Parkinson's disease assessed as assessed as reduction in climbing down time at 100 mg/kg, po administered for 2 week after MPTP stimulation by pole test; type: functional; conditions: C57BL/6, po, 336 h, read-out: INH, time 2 weeks; method in brief: as §2
# Mus musculus [14] = assay: Neuroprotective activity against lesioned C57BL/6 mouse model of Parkinson's disease assessed as upregulation of Nrf2 in SNpc and striatum area at 100 mg/kg , po administered for 2 week before MPTP stimulation by Immuno histochemistry assays; type: functional, organism-based; conditions: Brain, time 2.0 weeks
# Method in brief: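 Prophylactic regimen in male C57BL/6 mice (n = 6): oral compound 100 mg/kg in saline 2 weeks, then MPTP-HCl 25 mg/kg i.p. in week 3. Nrf2 immunohistochemistry in striatum and SNpc, quantified as Nrf2-immunopositive density relative to total area; mean ± SD.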
# PC-12 [15] = assay: Cytotoxicity against rat PC-12 cells assessed as increase LDH content in presence of H2O2 incubated at 50 to 100 uM for 24 hrs by Lactate dehydrogenase assay; type: cell-based; conditions: pc-12, 24 h, dose 50-100 µM
# Method in brief: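 PC12 cells seeded 1 × 10⁴/well for 24 h, pretreated with compound at several concentrations (12.5–100 µM range), then challenged with H2O2; LDH released into medium quantified as membrane-damage marker. Mean ± SD, three independent experiments.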
# PC-12 [16] = assay: Inhibition of H2O2-induced reactive oxygen species production in rat PC-12 cells assessed as ROS accumulation at 100 uM measured after pretreated for 24 hrs followed by H2O2 challenge and measured after 24 hrs by DCFH-DA probe based flow cytometry; type: functional, cell-based
# Method in brief: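 PC12 cells seeded 1 × 10⁴/well, pretreated 24 h with 12.5–100 µM compound, then 300 µM H2O2 for 24 h. Rinsed, loaded with DCFH-DA (1:1000 in serum-free medium) 15 min at room temperature in the dark, washed; fluorescence read by microscopy, plate reader ([…]) and flow cytometry; three independent experiments.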
# PC-12 [17] = assay: Inhibition of H2O2-induced mitochondrial membrane potential loss in rat PC-12 cells pretreated for 24 hrs followed by H2O2 challenge and measured after 24 hrs by JC-1 staining based fluorescence microplate reader assay; conditions: dose 12.5-50 µM, time 48.0 hrs
# Mus musculus [18] = assay: Neuroprotective activity against lesioned C57BL/6 mouse model of Parkinson's disease assessed as increase in number of TH positive cells at 100 mg/kg , po administered for 2 week […] by Immuno histochemistry assays; conditions: time 2 weeks
compound,measurement,setting,value
COc1ccccc1/C=C/C=C/C(=O)N1CCCCC1,Activity,PC-12 [1],0.3%
same,Activity,PC-12 [2],26.08%
same,Activity,PC-12 [3],12.26%
same,Activity,PC-12 [4],0.24%
same,Activity,PC-12 [5],12.95%
same,Activity,PC-12 [6],12.01%
same,Activity,PC-12 [7],12.11%
same,Activity,PC-12 [8],Active
same,Time,Mus musculus [9],253.7 s
same,Time,Mus musculus [10],226.2 s
same,inhibition in vivo at 50 mg/kg,Mus musculus [11],38.1%
same,inhibition in vivo at 100 mg/kg,Mus musculus [12],34.5%
same,inhibition in vivo at 100 mg/kg,Mus musculus [13],20.6%
same,Activity,Mus musculus [14],Active
same,Activity,PC-12 [15],Toxic
same,Activity,PC-12 [16],inactive
same,inhibition,PC-12 [17],Dose-dependent effect
same,Activity,Mus musculus [18],74%
